Measured values from different studies.
Compare with care: the assays were run in different laboratories.

Compound	test system	conditions	endpoint	result
C=CC(=O)N1CC2CC(n3nc(-c4ccc(C(=O)Nc5ccccn5)cc4)c4c(N)ncnc43)CC2C1 (centres unmarked)	SCID mouse, plasma	oral, 1 mg/kg	Cmax	61.8 ng/mL
CC(C)(C)c1ccc(O)c(CN(Cc2cc(C(C)(C)C)ccc2O)C2CCC(NC(N)=O)CC2)c1 (centres unmarked)	male C57BL/6 mouse, brain	intraperitoneal, 10 mg/kg, single dose	Cmax	1070 ng/g
COc1cc(C(=O)NC2CCN(C)CC2)c(F)cc1Nc1ncc(C(F)(F)F)c(Oc2cccc3c2C(=O)N(C)C3)n1	human, plasma	oral, 100 mg, multiple doses, once daily, patients	Vd/F	284 L
Cc1cc(Nc2cc(N3CCN(C)CC3)nc(/C=C/c3ccccc3)n2)n[nH]1	human, plasma	oral, 60 mg/m², multiple doses, patients	Vd/F	699 L
CC(C)(Sc1ccncc1-c1ccc(C#N)c2ccccc12)C(=O)O	male human, plasma	oral, 20 mg, single dose, fasted, healthy volunteers	Vd/F	328 L
COc1ccc([C@@H]2CN(C(=O)[C@@H](O)CO)C[C@@]2(C)[C@@H](C)O)cc1OC1CN(c2ccc(C)cn2)C1	human, plasma	oral, 5 mg, single dose, healthy volunteers	Vd/F	46.4 L
CCNCCCNC/C=C\CNCCCNCC	human, plasma	intravenous, 200 mg, patients, infusion	Vd	0.56 L/kg
Cc1nc(-c2cnc(NC(C)C)n(C)c2=O)ccc1Oc1ccnc(-c2cnn(C)c2)c1	female mouse, plasma	oral, 3.75 mg/kg, single dose	Cmax	2780 ng/mL
